Experimental data pooled from the literature.
Each line is one published result; the experiments were not run side by side.
Target: Serine/threonine-protein kinase N1 (PKN1, Homo sapiens, UniProt Q16512)

| Compound | effect on | mode | technique | concentration | measurement | value |
| --- | --- | --- | --- | --- | --- | --- |
| Cn1c2c(c3ccc(Cl)c(Cl)c31)C(C#N)C1(CCOCC1)NC2=O (stereo not drawn) | thermal stability |  | DSF | 10 µM | ΔTm | 0.2 °C |
| C[C@@H](c1ccc2nccn2c1)n1nnc2ncc(-c3cnn(C)c3)nc21 | enzyme activity | inhibitor |  | 1 µM | activity vs control | 91% |
| C[C@H](c1cccc(C#N)c1)n1cc(Cl)cc(C(N)=O)c1=N | cell-free assay |  | competition with immobilised ligand | 1 µM | remaining binding | 65% |
| Cn1c2c(Cl)c(Cl)ccc2c2cc(N)[nH]c(=O)c21 | thermal stability |  | DSF | 10 µM | ΔTm | 0.6 °C |
| O=C(Nc1cnn(-c2csc(C(=O)NC3COC3)c2)c1)Nc1c(F)cccc1Cl | enzyme activity | inhibitor |  | 5 µM | remaining activity | 96.5% |
| O=C(NC[C@@H]1[C@H]2CN(C(=O)OCc3cc(C(F)(F)F)cc(C(F)(F)F)c3)C[C@@H]12)c1ccc2[nH]nnc2c1 | cell-free assay |  | competition with immobilised ligand | 1 µM | remaining binding | 100% |
| c1ccc(CNc2nc(N3CCOc4ccccc43)nc3c2CCCC3)cc1 | target engagement in cells | inhibitor | chemoproteomics | 20 mM | inhibition | 1.6% |
| CNC(=O)Nc1ccc2c(c1)CC[C@@]21OC(=O)N(CC(=O)N(Cc2ccc(F)cc2)[C@@H](C)C(F)(F)F)C1=O | cell-free assay |  | competition with immobilised ligand | 1 µM | remaining binding | 85% |
| Cc1c[nH]c2nc(Nc3ccc(N4CCN(C)CC4)c(F)c3)nc(-c3cccc(CC#N)c3)c12 | enzyme activity | inhibitor |  | 1 µM | activity vs control | 19% |
| Nc1ncnc2occ(-c3ccc(NC(=O)Nc4cc(C(F)(F)F)ccc4F)cc3)c12 | cell-free assay | inhibitor |  | 20 µM | remaining signal | 83% |
| C#Cc1cccc(Nc2ncnc3cc(OCCOC)c(OCCOC)cc23)c1 | cell-free assay |  |  | 0.5 µM | remaining signal | 108% |
| CCCCNc1ncc2c(-c3ccc(F)cc3)nn(C[C@H]3CC[C@H](N)CC3)c2n1 | target engagement in cells | inhibitor | chemoproteomics | 20 mM | inhibition | -43.3% |
| CS(=O)(=O)Nc1cccc(-c2csc(NC(=O)CSc3nc4nccnc4c(=O)n3CCc3ccccc3)n2)c1 | enzyme activity | inhibitor |  | 10 µM | inhibition | -5% |
| COc1cc2c(Nc3ccc(Br)cc3F)ncnc2cc1OCC1CCN(C)CC1 | cell-free assay |  |  | 0.5 µM | remaining signal | 103% |
| O=C(NCc1ncc(C(F)(F)F)cc1Cl)c1ccc2c(c1)C1(CCS(=O)(=O)CC1)[C@@H](C1CC1)N2S(=O)(=O)c1ccc(F)cc1 | cell-free assay |  | competition with immobilised ligand | 1 µM | remaining binding | 100% |
| CC(C)(O)[C@H]1CC[C@H](Nc2ccc3ncc(-c4cccc(C(F)(F)F)c4)n3n2)CC1 | enzyme activity | inhibitor |  | 1 µM | remaining activity | 65.5% |
| O=C1Nc2ccc(Cl)cc2C1=Cc1cc(Cl)c(O)c(Cl)c1 | cell-free assay |  |  | 0.5 µM | remaining signal | 93% |
| COc1cc(-c2cc(-c3ccc(N4CCNCC4)cc3)cnc2C)cc(OC)c1OC | enzyme activity | inhibitor |  | 0.1 µM | inhibition | 10% |
| COc1ccc(-c2cc3nccn3c(Nc3ncccc3C(N)=O)n2)cc1OC.Cl | enzyme activity | inhibitor |  | 1 µM | activity vs control | 50% |
| N#CCCc1ccc2c(c1)-c1[nH]c3ccc([N+](=O)[O-])cc3c1CC(=O)N2 | cell-free assay |  |  | 0.5 µM | remaining signal | 78% |

| Compound | effect on | mode | technique | concentration | measurement | value |
| --- | --- | --- | --- | --- | --- | --- |
| Cc1c(NC(=O)c2cc(C(N)=O)nc3cc(F)ccc23)c(C(F)(F)F)nn1Cc1ccc(C(C)(C)C)cc1 | cell-free assay |  | competition with immobilised ligand | 1 µM | remaining binding | 100% |
| Cn1cncc1C1=CN(c2ncnc3[nH]cnc23)CCS1 | enzyme activity | inhibitor | radiometric | 50 nM | inhibition | 18.8% |
| Nc1cc(N)c(N)cc1N | enzyme activity | inhibitor |  | 1 µM | activity vs control | 72% |
| CS(=O)(=O)N1CCCC(NC(=O)[C@H](CCC2CCCCC2)NC(=O)c2ccc(CNc3ncnc4c3nnn4-c3ccccc3)cc2)C1 (stereo partly drawn) | cell-free assay |  | competition with immobilised ligand | 0.1 µM | remaining binding | 98% |
| COc1cc2ncnc(Nc3ccc(F)c(Cl)c3)c2cc1OCCCN1CCOCC1 | cell-free assay |  |  | 0.5 µM | remaining signal | 105% |
| CCCS(=O)(=O)Nc1ccc(F)c(C(=O)c2c[nH]c3ncc(-c4ccc(Cl)cc4)cc23)c1F | enzyme activity | inhibitor |  | 1 µM | inhibition | < 10% |
| COc1cc2ncnc(Nc3ccc(Oc4ccccc4)c(C)c3C)c2cc1OC | enzyme activity | inhibitor |  | 1 µM | inhibition | 4% |
| CC[C@@H]1C(=O)N(C)c2cnc(Nc3ccc(C(=O)NC4CCN(C)CC4)cc3OC)nc2N1C1CCCC1 | enzyme activity | inhibitor |  | 1 µM | activity vs control | 77% |
| CC1(C)NC(=O)c2[nH]c3c(Cl)c(Cl)ccc3c2C1C#N (stereo not drawn) | thermal stability |  | DSF | 10 µM | ΔTm | 0.4 °C |
| CO[C@@H](C)Cn1c(=O)n(C)c2cnc3ccc(-c4cncc(C(C)(C)O)c4)cc3c21 | enzyme activity | inhibitor |  | 1 µM | activity vs control | 94% |
| Cc1ccc(C(=O)NCc2ccsc2)cc1C#Cc1cn(C(C)C)c2ncnc(N)c12 | enzyme activity | inhibitor |  | 1 µM | activity vs control | 93% |
| CC(C)(C)c1nc2c(s1)c1nc(N)ncc1c1ccc(NS(=O)(=O)c3c(F)cccc3F)c(F)c12 | enzyme activity | inhibitor | radiometric | 1 µM | remaining activity | 102% |
| CN(C)C1CCN(CC#Cc2nn(C3CCCC3)c3nc(NCc4ccccc4)ncc23)C1 (stereo not drawn) | enzyme activity | inhibitor | FRET | 0.1 µM | inhibition | -1% |
| Cc1c[nH]c2nccc(Oc3c(F)cc(Nc4cc(Cl)nc(N)n4)cc3F)c12 | cell-free assay |  | competition with immobilised ligand | 0.1 µM | remaining binding | 72% |
| Cc1sc(C(=O)NC2COC2)cc1-n1cc(NC(=O)Nc2c(F)cccc2Cl)cn1 | enzyme activity | inhibitor |  | 10 µM | remaining activity | 76.8% |
| Cc1cc(F)c(Nc2ncnc3cc(OCc4ccccc4)ccc23)cc1O.Cl | enzyme activity | inhibitor |  | 1 µM | activity vs control | 89% |
| CC(=O)C1=C(C)N(c2cccc(C(F)(F)F)c2)C(=O)N[C@@H]1c1ccc(C#N)nc1 | cell-free assay |  | competition with immobilised ligand | 1 µM | remaining binding | 71.1% |
| O=c1c(O)c(-c2ccc(O)c(O)c2)oc2cc(O)cc(O)c12 | enzyme activity | inhibitor |  | 1 µM | activity vs control | 69% |
| CN1CCC2(CC1)NC(=O)c1c(c3ccc(Cl)c(Cl)c3n1C)C2C#N (racemic) | thermal stability |  | DSF | 10 µM | ΔTm | 1 °C |
